pIC50: −log10 of the molar value. Values after ≈ are worked out from the molar mass of the structure shown. Active and inactive are the calls of the source. No cut-off for these calls is given here.
Legend:
[1] = Antiinflammatory activity in human neutrophils assessed as inhibition of fMet-Leu-Phe/Cytochalasin B-induced elastase release at 10 ug/mL; format: functional, cell-based; settings: Neutrophil
Summary of the method: (§1)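 Human volunteer neutrophils (6 × 10^5/mL) prepared by dextran sedimentation, Ficoll Hypaque gradient and hypotonic lysis, kept in Ca2+-free HBSS pH 7.4 at 4 °C. Elastase substrate MeO-Suc-Ala-Ala-Pro-Val-p-nitroanilide 100 µM added; cells equilibrated 2 min at 37 °C, drug 5 min, then fMLP 100 nM/cytochalasin B 0.5 µg/mL stimulation. Absorbance at 405 nm monitored continuously; n = 4.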

[2] = Antiinflammatory activity in human neutrophils assessed as inhibition of fMet-Leu-Phe/Cytochalasin B-induced superoxide anion generation at 10 ug/mL; format: functional; settings: Neutrophil
Summary of the method: (§2)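 Neutrophils isolated from venous blood of healthy adult volunteers (20–28 years) by dextran sedimentation, Ficoll Hypaque centrifugation and hypotonic erythrocyte lysis, >98% viable, held in Ca2+-free HBSS pH 7.4 at 4 °C. Cells given 0.5 mg/mL ferricytochrome c and 1 mM Ca2+, 37 °C 2 min, drug 5 min, cytochalasin B 1 µg/mL 3 min, then fMLP 100 nM 10 min. SOD-inhibitable (100 U/mL) reduction at 550 nm; n = 4.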

[3] = Antiinflammatory activity in human neutrophils assessed as inhibition of fMet-Leu-Phe/Cytochalasin B-induced superoxide anion generation; format: functional, cell-based; settings: Neutrophil; summary of the method: as §2
[4] = tested on: Neutrophil; test: Antiinflammatory activity in human neutrophils assessed as inhibition of elastase release at 10 ug/mL; format: functional, cell-based
Summary of the method: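 Neutrophils from venous blood of healthy adult volunteers, isolated by dextran sedimentation, Ficoll Hypaque centrifugation and hypotonic erythrocyte lysis, kept in Ca2+-free HBSS pH 7.4 at 4 °C. Cells (6 × 10^5/mL) with MeO-Suc-Ala-Ala-Pro-Val-p-nitroanilide (100 µM), 2 min at 37 °C, drug 5 min, then fMLP (100 nM)/cytochalasin B (0.5 µg/mL). A405 monitored continuously. Percent inhibition, mean ± SEM, n = 4.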

[5] = tested on: Neutrophil; test: Antiinflammatory activity in human neutrophils assessed as inhibition of superoxide anion generation at 10 ug/mL; format: functional, cell-based
Summary of the method: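 Healthy-volunteer neutrophils (dextran/Ficoll isolation, Ca2+-free HBSS pH 7.4) supplemented with 0.5 mg/mL ferricytochrome c and 1 mM Ca2+. Equilibrated 2 min at 37 °C, drug 5 min, cytochalasin B 1 µg/mL 3 min, then fMLP 100 nM 10 min. SOD-inhibitable ferricytochrome c reduction read at 550 nm with stirring, difference ± SOD (100 U/mL). Percent inhibition, n = 4.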

[6] = Antiinflammatory activity in human neutrophils assessed as inhibition of fMet-Leu-Phe/Cytochalasin B-induced elastase release; format: functional, cell-based; settings: Neutrophil; summary of the method: as §1

| SMILES | IC50 [3] [µg/mL] | IC50 [6] [µg/mL] | inhibition at 10 µg/mL [1] [%] | pIC50 [3] | other results |
| --- | --- | --- | --- | --- | --- |
| CC(=O)c1c(O)cc(OC/C=C(\C)CCC=C(C)C)c2c1OC(C)(C)[C@H](O)C2 |  |  | 28.7 |  | inhibition at 10 µg/mL [2]: 30.6% |
| CC(=O)c1c(O)cc(O)cc1OC/C=C(\C)CCC=C(C)C |  |  |  |  | Activity [4]: Active; Activity [5]: Active |
| CC[C@H](CC[C@@H](C)[C@H]1CC[C@H]2[C@@H]3C(=O)C=C4C[C@@H](O)CC[C@]4(C)[C@H]3CC[C@]12C)C(C)C |  |  | 7.48 |  | inhibition at 10 µg/mL [2]: 22.6% |
| CC(=O)c1c(O)cc(OC/C=C(\C)CCC=C(C)C)c2c1OC(C)(C)C=C2 |  |  | 27.4 |  | inhibition at 10 µg/mL [2]: 21.4% |
| COc1cc(O)c2c(=O)c(OC)c(-c3ccc(OC)c(OC)c3)oc2c1 [RETUSIN] | 1.43 | 1.69 (≈ 4.72 µM) |  |  |  |
| c1ccc2c(c1)[I+]c1ccccc1-2 [DIPHENYLENEIODONIUM] |  |  |  | 6.28 |  |
| CC(=O)c1c(O)cc(OC/C=C(\C)CCC=C(C)C)c2c1OC(C)(CCC=C(C)C)C=C2 (stereo unspecified) |  |  | 26.6 |  | inhibition at 10 µg/mL [2]: 23.2% |
| COc1cc(O)c2c(=O)c(OC)c(-c3ccc(O)cc3)oc2c1 [KUMATAKENIN] | 1.2 | 0.7 (≈ 2.23 µM) |  |  |  |
| O=S(=O)(F)Cc1ccccc1 [PHENYLMETHYLSULFONYLFLUORIDE] |  |  |  |  | pIC50 [1]: 4.45 |

Further lines, with some results ahead:

| IC50 [3] [µg/mL] | IC50 [6] [µg/mL] | SMILES | inhibition at 10 µg/mL [1] [%] | pIC50 [3] | other results |
| --- | --- | --- | --- | --- | --- |
| 8.02 |  | CC(=O)c1c(OC/C=C(\C)CCC=C(C)C)cc(O)c(C(=O)O)c1O | 46.1 |  |  |
| 0.73 | 0.6 (≈ 1.87 µM) | CC(C)=CCC/C(C)=C/COc1cc(O)cc(O)c1C(=O)CO |  |  |  |
| 3.75 | 0.91 (≈ 2.84 µM) | CC(C)=CCC/C(C)=C/COc1cc(O)c(C(=O)CO)c(O)c1 |  |  |  |
| 6.62 | 5.79 (≈ 16.6 µM) | CC(=O)c1c(O)cc(OC/C=C(\C)CCC=C(C)C)c(C(=O)O)c1O |  |  |  |
| 1 | 0.99 (≈ 2.88 µM) | COc1cc(O)c2c(=O)c(OC)c(-c3ccc(O)c(OC)c3)oc2c1 [PACHYPODOL] |  |  |  |
